Source: ChEMBL document CHEMBL4706701, “Synthesis and biological activity of selenopsammaplin A and its analogues as antitumor agents with DOT1L inhibitory activity” (Bioorg Med Chem, 2021)
Activity calls are given as the source filed them. The rule behind the calls is not given here.

Key:
MDA-MB-231 = assay: Antimetastatic activity against human MDA-MB-231 cells xenografted in BALB/c nu mouse assessed as down regulation of vimentin expression in tumor tissue at 5 to 15 mg/kg, ip administered thrice per week for 38 days measured 1 week post last dose by H and E staining based immunohistochemical analysis; format: functional, organism-based; details: dose 5-15 mg/kg, time 45.0 day
Method in brief: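 Tumors and lungs from orthotopic MDA-MB-231/Luc nude mice (ip dosing three times weekly, 38 days) fixed in 4% PFA, paraffin-embedded, sectioned, antigen-retrieved. Lungs H&E-stained for metastatic cells; tumor sections immunostained for Ki67, H3K79me2, E-cadherin, vimentin with HRP detection, hematoxylin counterstain, imaged at 200×.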

HCT-116 = assay: Cytotoxicity against human HCT-116 cells assessed as reduction in cell viability by SRB assay; format: functional, cell-based
Method in brief: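 Cells seeded in 96-well plates and exposed to compounds for the stated times. Zero-day controls were incubated 30 min. Cells were fixed and stained with 0.4% SRB in 1% acetic acid, and bound dye was dissolved in 10 mM Tris (pH 10.0). A515 was read, and IC50 was calculated by non-linear regression.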

O=C(NCC[Se][Se]CCNC(=O)/C(Cc1ccccc1)=N/O)/C(Cc1ccccc1)=N/O
Activity (MDA-MB-231): Active | IC50 (HCT-116): 90 nM
